# Reference: paper PMC3677025 (Pharmacological research : the official journal of the …, 2012)
# Columns and labels:
# [1] = system: EphA4 ephrin-binding domain mutants; assay: Wild-type and mutant EphA4 AP binding to immobilized ephrin-A5 Fc; set-up: species or system human; details: EphA4 AP mutants vs wild-type
# Method in brief: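 Wild-type and point-mutant human EphA4 ephrin-binding domains fused to alkaline phosphatase were added at 0.01 nM final to wells precoated with protein A and ephrin-A5 Fc, with or without test compound. Bound AP was read with p-nitrophenylphosphate. IC50 values from 2–3 separate experiments were compared with wild-type by one-way ANOVA and Dunnett's post-hoc test.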
# EphB2 [2] = assay: ELISA, ephrin-B2 AP binding to immobilized EphB2 Fc; details: concentrations up to 200 μM
# Method in brief: (§1)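 Eph receptor Fc fusions were immobilized at 1 μg/ml in TBST on protein A-coated wells. Diluted ephrin AP fusion supernatant from transiently transfected HEK293 cells was added for 2 h with or without test compound; for IC50 it was at approximately 0.01 nM. Bound AP was read with p-nitrophenylphosphate, minus Fc-only background. IC50 came from a variable-slope log(inhibitor)–response fit, bottom constrained to 0.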
# EphB2 [3] = assay: Ephrin-B2 Fc-induced EphB2 tyrosine phosphorylation in COS cells; type: cell-based; details: relative to concentrations inhibiting other Eph receptors
# Method in brief: (§2)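 Cells were serum-starved 1–2 h and pretreated 15 min with test compound (DMSO ≤0.4% final). They were then stimulated 20 min with compound present: COS cells with 0.8 μg/mL ephrin-B2 Fc, and B16 melanoma cells with 1.5 μg/mL anti-Fc-preclustered ephrin-B2 Fc, or Fc control. Lysates were made in modified RIPA. EphB2 (COS; 7 μg antibody) or EphB4 (B16; 20 μg antibody) was immunoprecipitated, probed for phosphotyrosine, then reprobed for the receptor.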
# EphA2 = EphA2 (Mus musculus, UniProt Q03145); assay: ELISA, ephrin-A5 AP binding to immobilized EphA2 Fc; details: read-out: IC50 ± SE EphA2 ephrin-A5
# EphB4 = target: T1, EphB4 (Mus musculus, UniProt P54761); assay: Ephrin-B2 Fc-induced EphB4 tyrosine phosphorylation in B16 melanoma cells; type: cell-based; details: relative to EphA2 and EphA4
# T1 sequence (P54761 16-987): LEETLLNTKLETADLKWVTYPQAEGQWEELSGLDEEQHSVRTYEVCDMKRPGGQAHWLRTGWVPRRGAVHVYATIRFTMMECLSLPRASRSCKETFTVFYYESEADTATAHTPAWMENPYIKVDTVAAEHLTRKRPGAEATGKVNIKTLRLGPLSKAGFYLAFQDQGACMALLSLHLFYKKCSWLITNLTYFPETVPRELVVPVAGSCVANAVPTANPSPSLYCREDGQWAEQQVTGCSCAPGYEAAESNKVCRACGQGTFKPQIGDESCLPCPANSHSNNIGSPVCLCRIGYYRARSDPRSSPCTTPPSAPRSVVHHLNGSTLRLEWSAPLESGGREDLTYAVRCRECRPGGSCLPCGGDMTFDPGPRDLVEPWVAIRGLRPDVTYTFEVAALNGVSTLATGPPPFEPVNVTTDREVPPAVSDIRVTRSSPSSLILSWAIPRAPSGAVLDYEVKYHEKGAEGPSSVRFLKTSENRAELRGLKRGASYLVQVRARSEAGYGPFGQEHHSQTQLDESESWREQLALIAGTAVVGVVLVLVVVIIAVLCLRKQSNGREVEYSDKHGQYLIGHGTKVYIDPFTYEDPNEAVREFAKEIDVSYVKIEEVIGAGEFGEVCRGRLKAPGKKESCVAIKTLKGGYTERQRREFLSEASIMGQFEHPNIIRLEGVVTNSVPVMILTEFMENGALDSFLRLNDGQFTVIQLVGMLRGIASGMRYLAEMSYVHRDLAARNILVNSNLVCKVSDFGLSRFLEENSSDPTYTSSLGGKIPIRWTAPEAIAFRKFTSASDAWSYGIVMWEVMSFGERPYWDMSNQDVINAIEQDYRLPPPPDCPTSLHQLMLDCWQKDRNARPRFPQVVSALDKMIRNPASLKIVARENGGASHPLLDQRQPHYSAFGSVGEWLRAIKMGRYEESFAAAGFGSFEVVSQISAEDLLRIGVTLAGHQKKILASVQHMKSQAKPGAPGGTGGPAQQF
# Method in brief: as §2
# EphB6 = assay: ELISA, ephrin-B2 AP binding to immobilized EphB6 Fc; details: read-out: IC50, inhibition of ephrin binding to EphB6
# Method in brief: as §1
# Chain of EphA2 (Q03145 26-538): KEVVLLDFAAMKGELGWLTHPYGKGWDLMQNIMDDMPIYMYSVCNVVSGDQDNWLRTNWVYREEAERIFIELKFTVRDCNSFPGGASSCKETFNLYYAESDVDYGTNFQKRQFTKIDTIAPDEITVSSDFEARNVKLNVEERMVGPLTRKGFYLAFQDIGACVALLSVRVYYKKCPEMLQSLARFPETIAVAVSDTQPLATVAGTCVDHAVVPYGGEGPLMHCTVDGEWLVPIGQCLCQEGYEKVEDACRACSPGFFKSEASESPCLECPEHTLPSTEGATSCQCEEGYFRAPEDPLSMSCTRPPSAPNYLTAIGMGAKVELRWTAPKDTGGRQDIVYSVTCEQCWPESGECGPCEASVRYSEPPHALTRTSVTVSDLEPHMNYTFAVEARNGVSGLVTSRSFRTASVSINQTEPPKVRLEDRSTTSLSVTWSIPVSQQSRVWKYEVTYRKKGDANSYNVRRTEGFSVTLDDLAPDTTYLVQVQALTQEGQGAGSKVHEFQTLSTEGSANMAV
smiles,measurement,setting,value
"O=C(Oc1cc(O)cc2c1C[C@@H](OC(=O)c1cc(O)c(O)c(O)c1)[C@@H](c1cc(O)c(O)c(O)c1)O2)c1cc(O)c(O)c(O)c1 [epigallocatechin-3,5-digallate]","effect of other EphA4 mutations, such as D123A, on inhibitory activity",[1],did not detectably affect
same,inhibition of EphB2-ephrin interaction,EphB2 [2],does not target
same,inhibition of EphB2-ephrin interaction,"EphB2 [2]; listed as Epigallocatechin-3,5-digallate",no inhibition
same,inhibition of EphB2 phosphorylation,EphB2 [3],at higher concentrations
same,IC50,EphA2,40 ± 3.8 µM
same,inhibition of EphB4 phosphorylation,EphB4,at higher concentrations
same,IC50,EphB6,< 10 µM
